Tested on: HEK-293T
Experiment: Multiplex assay against HEK293T
Format: toxicity, cell-based
Conditions: human
How it was run: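 At seeding, live cells were stained with Hoechst33342, BioTracker Green Microtubule Cytoskeleton Dye, MitoTracker Red and Annexin V Alexa Fluor 680. After compound addition they were imaged on a CQ1 microscope at 37°C and 5% CO2, and CellPathfinder machine-learning gating sorted them into Hoechst high-intensity objects or normal cells, with normal cells further split into healthy, pyknosed or fragmented nuclei and pyknosed cells into mitotic or apoptotic. Tubulin, mitochondrial-mass and membrane-permeability phenotypes are given as per cents of cells with healthy nuclei.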

[1] = 12 h, 1 µM, compound concentration 1 uM, replicate 1
[2] = 12 h, 1 µM, compound concentration 1 uM, replicate 2
[3] = 12 h, 10 µM, compound concentration 10 uM, replicate 1
[4] = 12 h, 10 µM, compound concentration 10 uM, replicate 2
[5] = 24 h, 1 µM, compound concentration 1 uM, replicate 1
[6] = 24 h, 1 µM, compound concentration 1 uM, replicate 2
[7] = 24 h, 10 µM, compound concentration 10 uM, replicate 1
[8] = 24 h, 10 µM, compound concentration 10 uM, replicate 2
[9] = 48 h, 1 µM, compound concentration 1 uM, replicate 1
[10] = 48 h, 1 µM, compound concentration 1 uM, replicate 2
[11] = 48 h, 10 µM, compound concentration 10 uM, replicate 1
[12] = 48 h, 10 µM, compound concentration 10 uM, replicate 2

CN(C)C(=O)Cn1cc(-c2ccc(-c3nnc4ccccn34)cc2)cn1
Population Apoptotic (%) [1]: 31% | Population Fragmented Nuclei (%) [1]: 7% | Population Healthy Nuclei (%) [1]: 80% | Population Hoechst High Intensity Objects (%) [1]: 9% | Population Membrane Permeable-Phenotype (%) [1]: 0% | Population Mitochondria Different-Phenotype (%) [1]: 40% | Population Mitotic Cells (%) [1]: 68% | Population Normal (%) [1]: 90% | Population Pyknosed Nuclei (%) [1]: 11% | Population Tubulin-Different-Phenotype (%) [1]: 32% | Total Cell Count [1]: 432 | Population Apoptotic (%) [2]: 43% | Population Healthy Nuclei (%) [2]: 79% | Population Hoechst High Intensity Objects (%) [2]: 10% | Population Mitochondria Different-Phenotype (%) [2]: 59% | Population Mitotic Cells (%) [2]: 56% | Population Normal (%) [2]: 89% | Population Pyknosed Nuclei (%) [2]: 12% | Population Tubulin-Different-Phenotype (%) [2]: 27% | Total Cell Count [2]: 337 | Population Apoptotic (%) [3]: 32% | Population Fragmented Nuclei (%) [3]: 9% | Population Healthy Nuclei (%) [3]: 76% | Population Hoechst High Intensity Objects (%) [3]: 7% | Population Membrane Permeable-Phenotype (%) [3]: 0% | Population Mitochondria Different-Phenotype (%) [3]: 61% | Population Mitotic Cells (%) [3]: 67% | Population Normal (%) [3]: 92% | Population Pyknosed Nuclei (%) [3]: 14% | Population Tubulin-Different-Phenotype (%) [3]: 42% | Total Cell Count [3]: 427 | Population Apoptotic (%) [4]: 51% | Population Fragmented Nuclei (%) [4]: 7% | Population Healthy Nuclei (%) [4]: 80% | Population Hoechst High Intensity Objects (%) [4]: 8% | Population Mitochondria Different-Phenotype (%) [4]: 55% | Population Mitotic Cells (%) [4]: 48% | Population Normal (%) [4]: 91% | Population Pyknosed Nuclei (%) [4]: 12% | Population Tubulin-Different-Phenotype (%) [4]: 18% | Total Cell Count [4]: 356 | Population Apoptotic (%) [5]: 27% | Population Fragmented Nuclei (%) [5]: 10% | Population Healthy Nuclei (%) [5]: 77% | Population Hoechst High Intensity Objects (%) [5]: 6% | Population Membrane Permeable-Phenotype (%) [5]: 0% | Population Mitochondria Different-Phenotype (%) [5]: 28% | Population Mitotic Cells (%) [5]: 72% | Population Normal (%) [5]: 93% | Population Pyknosed Nuclei (%) [5]: 12% | Population Tubulin-Different-Phenotype (%) [5]: 22% | Total Cell Count [5]: 595 | Population Apoptotic (%) [6]: 46% | Population Fragmented Nuclei (%) [6]: 9% | Population Healthy Nuclei (%) [6]: 82% | Population Hoechst High Intensity Objects (%) [6]: 7% | Population Mitochondria Different-Phenotype (%) [6]: 44% | Population Mitotic Cells (%) [6]: 53% | Population Normal (%) [6]: 92% | Population Pyknosed Nuclei (%) [6]: 7% | Population Tubulin-Different-Phenotype (%) [6]: 18% | Total Cell Count [6]: 447 | Population Apoptotic (%) [7]: 35% | Population Fragmented Nuclei (%) [7]: 7% | Population Healthy Nuclei (%) [7]: 78% | Population Hoechst High Intensity Objects (%) [7]: 4% | Population Membrane Permeable-Phenotype (%) [7]: 0% | Population Mitochondria Different-Phenotype (%) [7]: 44% | Population Mitotic Cells (%) [7]: 64% | Population Normal (%) [7]: 95% | Population Pyknosed Nuclei (%) [7]: 13% | Population Tubulin-Different-Phenotype (%) [7]: 27% | Total Cell Count [7]: 506 | Population Apoptotic (%) [8]: 61% | Population Fragmented Nuclei (%) [8]: 13% | Population Healthy Nuclei (%) [8]: 79% | Population Hoechst High Intensity Objects (%) [8]: 7% | Population Mitochondria Different-Phenotype (%) [8]: 39% | Population Mitotic Cells (%) [8]: 38% | Population Normal (%) [8]: 92% | Population Pyknosed Nuclei (%) [8]: 7% | Population Tubulin-Different-Phenotype (%) [8]: 11% | Total Cell Count [8]: 425 | Population Apoptotic (%) [9]: 18% | Population Fragmented Nuclei (%) [9]: 11% | Population Healthy Nuclei (%) [9]: 81% | Population Hoechst High Intensity Objects (%) [9]: 3% | Population Membrane Permeable-Phenotype (%) [9]: 0% | Population Mitochondria Different-Phenotype (%) [9]: 20% | Population Mitotic Cells (%) [9]: 81% | Population Normal (%) [9]: 96% | Population Pyknosed Nuclei (%) [9]: 6% | Population Tubulin-Different-Phenotype (%) [9]: 13% | Total Cell Count [9]: 946 | Population Apoptotic (%) [10]: 32% | Population Healthy Nuclei (%) [10]: 80% | Population Hoechst High Intensity Objects (%) [10]: 4% | Population Mitochondria Different-Phenotype (%) [10]: 22% | Population Mitotic Cells (%) [10]: 67% | Population Normal (%) [10]: 95% | Population Pyknosed Nuclei (%) [10]: 7% | Population Tubulin-Different-Phenotype (%) [10]: 12% | Total Cell Count [10]: 572 | Population Apoptotic (%) [11]: 30% | Population Fragmented Nuclei (%) [11]: 18% | Population Healthy Nuclei (%) [11]: 74% | Population Hoechst High Intensity Objects (%) [11]: 5% | Population Membrane Permeable-Phenotype (%) [11]: 0% | Population Mitochondria Different-Phenotype (%) [11]: 24% | Population Mitotic Cells (%) [11]: 69% | Population Normal (%) [11]: 94% | Population Pyknosed Nuclei (%) [11]: 6% | Population Tubulin-Different-Phenotype (%) [11]: 14% | Total Cell Count [11]: 753 | Population Apoptotic (%) [12]: 37% | Population Fragmented Nuclei (%) [12]: 14% | Population Healthy Nuclei (%) [12]: 79% | Population Hoechst High Intensity Objects (%) [12]: 2% | Population Mitochondria Different-Phenotype (%) [12]: 27% | Population Mitotic Cells (%) [12]: 62% | Population Normal (%) [12]: 97% | Population Pyknosed Nuclei (%) [12]: 5% | Population Tubulin-Different-Phenotype (%) [12]: 12% | Total Cell Count [12]: 616
